Assay results from ChEMBL document CHEMBL4513216, “Probing the Open Global Health Chemical Diversity Library for Multistage-Active Starting Points for Next-Generation Antimalarials” (ACS Infect Dis, 2020).

Assay: Toxicity liver stage against HepG2, at 10uM
Type: cell-based
Parameters: test concentration 10 uM, cell line HepG2-A16-CD81EGFP
Conditions: human, HepG2-A16-CD81EGFP cells; read-out: INHIBITION
Outline: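 Uninfected HepG2-A16-CD81EGFP cells, 3 × 10^3 per well, 1536-well, plated on prespotted compound at 10 μM final, parasite-free screening media added to match infected plates; puromycin 10 μM positive, DMSO 0.5% negative; run in parallel with 48 h PbLuc assay at 37 °C, 5% CO2; viability by CellTiter-Glo luminescence, normalized to controls.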

SMILES | cytotoxicity at 10 µM [%]
NC(=O)CSCC(=O)N1CCc2cc(Cl)cc(Cl)c2C1 | 27.9
Cn1cnc2c1CCN(Cc1csc(-c3ccccc3F)n1)C2 | -4.25
CC(Cn1ccnc1)NCc1cc(Br)c2c(c1)OCO2 (stereo unspecified) | 12.9
CC(C)CC(=O)N1CC[C@@H]2CN(Cc3cccnc3)S(=O)(=O)[C@@H]2CC1 | -103
CCN(Cc1ccc(O)c(C(=O)O)c1)CC1CCOCC1 | -5.24
O=C(CCc1ccc(Cl)s1)NCc1nnc2n1CCCCC2 | -6.1
CC(C)c1ccc(C#N)c(N2CC(C)(C)[C@@](C)(O)C2)n1 | 2.71
CCC(C)(CNC(=O)c1ccon1)NC(=O)c1ccon1 (stereo unspecified) | -0.903
CC(C)N(C)Cc1noc2c1CN(C(=O)c1ccsc1)CC2 | 4.89
Cc1cnn(CCNCC(=O)NC2(C#N)CCCC2)c1 | -13.2
CC(=O)c1ccc(N2CCN(C(=O)NC(C)c3ccc(C)o3)CC2)cc1 (stereo unspecified) | 10.1
Cc1ncsc1C(=O)N1CCc2[nH]nc(-c3ccc4c(c3)OCO4)c2C1 | -141
CC(C)(C)c1cc(NC(=O)C2CCCO2)n(-c2ccccn2)n1 (stereo unspecified) | -1.26
CCCS(=O)(=O)N1CCC2(CCC(=O)N(Cc3ccccc3)C2)CC1 | 11.2
COCc1cc(NCc2ccccc2OC)ncn1 | 7.69
CN(C)C(CNC(=O)c1ncoc1-c1ccccc1)c1ccsc1 (stereo unspecified) | -0.303
Cc1cc(N2CC(c3n[nH]c4nccnc34)C2)ncn1 | -11.2
CN(C)CCN1CCOCC2(C1)CN(Cc1nccs1)CCO2 (stereo unspecified) | 6
CCOC(=O)[C@H]1[C@@H](O)C(=O)N(C)C12CCN(C(=O)OCC)CC2 | -7.83
Cc1ncnc2c1CCN(C(=O)c1ccncc1F)CC2 | -71.1
COc1ccc2nc(C)c(C(=O)NCCN3CCS(=O)(=O)CC3)cc2c1 | -15.2
CN1CCN(C(=O)C2CCCc3[nH]ncc32)CC1 (stereo unspecified) | 0.247
CN1CCC(CNC(=O)Cc2ccc(N(C)C)cc2)CC1 | 6.8

SMILES | cytotoxicity at 10 µM [%]
Cc1oc(CN(C)C(=O)c2ccc(Br)cc2)cc1C(=O)O | 5.5
CCNC(=O)NCc1cnn(-c2ccc(F)cc2F)c1 | -6.52
Cc1c(C(=O)O)nnn1-c1cccc2cccnc12 | 5.31
COCC(=O)N1CCCC1(C)c1nc(C)cc(O)n1 (stereo unspecified) | -28.5
COc1cccc(Cn2ncnc2COC(C)C)c1 | -5.62
O=C(NCc1nnc2n1CCCCC2)N1CCc2ccccc2C1 | 4.66
CN(C)CC1CN(CC(=O)N2CCc3ccccc32)CCO1 (stereo unspecified) | -1.61
CN(C1CCN(c2ccccn2)CC1)S(=O)(=O)c1cccs1 | 13.3
O=S(=O)(Cc1ccc(F)cc1)NCc1ccco1 | 14.1
CCOc1ccccc1C(CC(=O)Nc1ccccc1F)NC(C)=O (stereo unspecified) | -15.4
Cc1ccc(-c2nc(CN3CCCC(Cn4cncn4)C3)no2)cc1 (stereo unspecified) | -4.86
CCC(=O)N1CCC(c2cc(Nc3ncccn3)nc(C)n2)C1 (stereo unspecified) | -24
FC(F)(F)Cn1cc(NCc2cscn2)cn1 | -8.51
CSCC(=O)N1CCc2nc(C)nc(NCc3ccccc3)c2CC1 | 1.69
COC(=O)C1CN(CC(=O)Nc2cc(F)ccc2F)c2ccccc21 (stereo unspecified) | 8.32
Cc1ncc(CN(C)CC2CCCN2c2cccnn2)s1 (stereo unspecified) | 4.19
CCN1CCN(C2CCN(Cc3ccc(Cl)s3)CC2)C1=O | 13.1
COc1cccc(OC2CN(C(=O)c3sccc3C)C2)c1 | 2.3
Cn1cccc1C(O)CNS(=O)(=O)c1ccccc1Br (stereo unspecified) | -11.1
CN(C)c1nccc(N2CCO[C@H]3CN(CC4CCOCC4)C[C@H]32)n1 | -7.21
Cc1cccc(OC2CCN(c3nc(N)nc4[nH]cnc34)CC2)c1 | 35.4
CN(CC(=O)NC1(C)CCS(=O)(=O)C1)Cc1ccc(Br)cc1 (stereo unspecified) | -1.4
CCN(CCn1cccn1)C(=O)CN1C(=O)OC[C@@H]1C(C)C | 1.97

SMILES | cytotoxicity at 10 µM [%]
CCOC(=O)N1CCC2(CCNC2)C1 (stereo unspecified) | 2.14
CCc1ccc(C(=O)NCc2cccc(S(=O)(=O)NC)c2)o1 | -2.31
CCO[C@H]1CC[C@H]2[C@H]1OCCN2C(=O)CC1=CCCCC1 | 1.75
O=C(c1ccoc1)N1CCc2ncnc(NCc3ccccn3)c2CC1 | 0.224
CN1C[C@H](c2ccccc2)[C@H]2CN(C(=O)Cc3cccc(O)c3)CC[C@H]21 | 4.98
Fc1ccc(C2CCCCN2Cc2cc(-c3ccccn3)no2)cc1 (stereo unspecified) | -3.88
CC(C)n1cnnc1SCCN(C)c1ccccc1 | 2.96
COCCN1CCN(CC(=O)N(C)Cc2ccsc2)CC1C (stereo unspecified) | -127
COc1cc(NC(=O)NC2CCOCC2)ccc1N1CCOC1=O | -4.59
CC(C)(C)c1nnc2n1C(C(=O)N1CCOCC1)CC2 (stereo unspecified) | 1.52
CC(C)N(CC(N)=O)CC(=O)N(C1=CCCCC1)C1CC1 | -0.429
CCCc1nc(C)cc(NC(C)Cc2cnccn2)n1 (stereo unspecified) | -0.166
CCC1CCCN(CC(=O)Nc2oc(C)c3c(C)n[nH]c(=O)c23)C1 (stereo unspecified) | -3.66
O=C(C1CCCC1)N1CCOC(c2nc(-c3ncccn3)no2)C1 (stereo unspecified) | -2.3
Cc1cc(F)cc2c(NCC(C)(C)C(N)=O)c(C#N)cnc12 | -3.25
Cc1c(CCC(=O)Nc2ccc(Cl)cn2)cnn1C | 0.678
OC[C@H]1CCCN1c1nccc(-c2c[nH]nc2C2CCCCC2)n1 | -2.5
CNc1nccnc1C1CCN(C(C)C)CC1 | -25.2
COc1cc(-c2cc(-c3ccn(C)c3)nc(N)c2C#N)cc(OC)c1O | -7.77
CC(C)C(=O)Nc1ccc(Oc2ccc3c(c2)OCO3)nc1 | -12.4
COC(C)(C)CC(C)NCc1cc(-c2ccco2)on1 (stereo unspecified) | 1.81
CC(C)CCCC1CN(C(=O)c2cnc[nH]2)CCO1 (stereo unspecified) | 2.83
Cc1nn(C)c2cn(CC(=O)N3CCN(c4ccccc4)CC3)nc12 | 6.94

SMILES | cytotoxicity at 10 µM [%]
Cc1cc(C(=O)N2C[C@@H]3CC[C@H]2CN(Cc2ccccn2)C3)nc(C)n1 | 2.36
FC(F)(F)COc1cccc(-c2nc3c([nH]2)CCNC3)c1 | 4.5
O=C(CC1CC1)N[C@@H]1CN(Cc2ccoc2)C[C@@H]2CCCO[C@@H]21 | 7.83
Cc1cnn(CC2CN(Cc3csc(C4CCCC4)n3)CCO2)c1 (stereo unspecified) | -5.47
Cn1cc(NC(=O)CCCc2cccs2)c(=O)n(C)c1=O | 5.55
CCN(CC)C(=O)Cn1c(=O)n(Cc2ccco2)c2ncccc21 | -6.77
COc1cc(CN2C[C@@H]3CNC(=O)[C@H](C)[C@@H]3C2)cc(OC)c1 | 0.405
Cc1ccc(C(CNC(=O)c2cc(=O)c3ccccc3[nH]2)N(C)C)cc1 (stereo unspecified) | -14.6
c1ncn(CC2CN(Cc3nc(-c4ccsc4)no3)CCO2)n1 (stereo unspecified) | -4.72
CCc1nc(C2CCCN2C(=O)c2nccnc2N)no1 (stereo unspecified) | -18.7
O=C1CO[C@H]2CN(C3CCOCC3)C[C@H]2N1Cc1ccccn1 | 0.566
COc1ccccc1N1CCN(C(=O)CCn2ccc(C)n2)CC1 | -3.24
Cc1nnsc1C(=O)N1CC[C@H](c2ccccc2)[C@@H]2[C@H]1CCCCN2C | -17.6
CC(C)CC(=O)N1CCN(Cc2csc(-c3ncccn3)n2)CC1 | 8.61
CCn1nc(C)c2nc(C(C)C)nc(NCC(C)O)c21 (stereo unspecified) | 8.02
Cc1cc(C)cc(NS(=O)(=O)c2cc3c(c(C(=O)O)c2)OCCO3)c1 | 0.289
CN(Cc1nnc(C2CC2)n1C)S(=O)(=O)c1ccccc1C#N | 14.9
Cc1nc2cc(C(=O)N3CCCC(n4cncn4)C3)ccc2n1C (stereo unspecified) | -8.26
Cc1ccccc1C1(CN)CCOCC1 | 7.93
Cc1nn(C)c(N(C)C)c1CNCC(O)c1ccccc1F (stereo unspecified) | -7.9
O=C(c1ccc(-c2ccoc2)nc1)N1CCCN(C2CCCCC2)CC1 | 7.69
Cc1ccc(CN2CC(O)CN(C(=O)OCC(C)C)CC2=O)cc1 (stereo unspecified) | -3.09
CN(Cc1cc2cc(F)ccc2[nH]1)c1cc(C2CCCNC2)ncn1 (stereo unspecified) | 7.16

SMILES | cytotoxicity at 10 µM [%]
CC(C)OCc1noc(C2CCOC2)n1 (stereo unspecified) | 1.19
CS(=O)(=O)N1CC2(CCN(C(=O)c3csnn3)CC2)c2ccccc21 | 7.88
CN1CCCN(C(=O)c2cc(-c3cc[nH]n3)n3ccccc23)CC1 | 11
COCCCN1C(=O)CC[C@H]2CN(Cc3ccc4nonc4c3)CC[C@H]21 | 2.46
OCC1(CCOc2ccccc2)CCN(c2ccc(Cl)cn2)CC1 | -43.4
CCC(=O)Nc1ccc(C(C)NC(=O)COCCOC)cc1 (stereo unspecified) | -7.71
CCS(=O)(=O)N1CC(=O)N(CCOc2ccccc2)CC(O)C1 (stereo unspecified) | -0.739
COc1cccc(SCC(=O)N2CCC(N3CCCC(O)C3)CC2)c1 (stereo unspecified) | -18.7
CS(=O)(=O)c1ccccc1C(=O)NCC1Cc2ccccc2O1 (stereo unspecified) | -9.6
CCc1nnc(CN2CCCC(Cn3nc(C)nc3C)C2)o1 (stereo unspecified) | 6.81
Cc1cc(NC(=O)c2ccc(F)cc2Br)n(C)n1 | -3.12
COCC(=O)N(C)Cc1nc(N(C)C)ncc1-c1ccncc1 | 2.42
Cc1ccoc1C(=O)N1CC(C(=O)N2CCOCC2)C2(CCOCC2)C1 (stereo unspecified) | -1.2
COc1ccc(CN2C[C@@H](CN(C)C)[C@@H](CO)C2)c(Cl)c1OC | -8.44
CC(=O)NC1CCCN(Cc2ccc(OCc3ccccn3)cc2)C1 (stereo unspecified) | 1.41
CC(C)CC(=O)N1CCc2nc(N3CCOCC3)nc(NC(C)C)c2C1 | 2.86
CC[C@@H]1N(Cc2ccsc2)CCC[C@]12CCC(=O)N2C | 10
O=C(CCC1CC1)N1CCC(n2cc(C3(O)CCCC3)nn2)CC1 | 9.4
c1ccc(-c2nnc([C@H]3CCN(C4CCC4)C3)o2)cc1 | 1.74
